Test results taken from ChEMBL document CHEMBL4152283, “Discovery of potent and novel smoothened antagonists via structure-based virtual screening and biological assays” (Eur J Med Chem, 2018).
pIC50: −log10 of the molar value. Calls of active or inactive are those of the source. The calls are words filed in the database; no cut-off is given here.

Legend:
[1] = target: Protein smoothened (Mus musculus, UniProt P56726); assay: Antagonist activity at Smo receptor in mouse NIH/3T3 cells harboring GRE-Luc assessed as inhibition of SAG-induced Hh signaling pathway co-incubated with SAG measured after 48 hrs by luciferase reporter gene assay
Sequence of Protein smoothened (Mus musculus, UniProt P56726) (P56726 whole entry): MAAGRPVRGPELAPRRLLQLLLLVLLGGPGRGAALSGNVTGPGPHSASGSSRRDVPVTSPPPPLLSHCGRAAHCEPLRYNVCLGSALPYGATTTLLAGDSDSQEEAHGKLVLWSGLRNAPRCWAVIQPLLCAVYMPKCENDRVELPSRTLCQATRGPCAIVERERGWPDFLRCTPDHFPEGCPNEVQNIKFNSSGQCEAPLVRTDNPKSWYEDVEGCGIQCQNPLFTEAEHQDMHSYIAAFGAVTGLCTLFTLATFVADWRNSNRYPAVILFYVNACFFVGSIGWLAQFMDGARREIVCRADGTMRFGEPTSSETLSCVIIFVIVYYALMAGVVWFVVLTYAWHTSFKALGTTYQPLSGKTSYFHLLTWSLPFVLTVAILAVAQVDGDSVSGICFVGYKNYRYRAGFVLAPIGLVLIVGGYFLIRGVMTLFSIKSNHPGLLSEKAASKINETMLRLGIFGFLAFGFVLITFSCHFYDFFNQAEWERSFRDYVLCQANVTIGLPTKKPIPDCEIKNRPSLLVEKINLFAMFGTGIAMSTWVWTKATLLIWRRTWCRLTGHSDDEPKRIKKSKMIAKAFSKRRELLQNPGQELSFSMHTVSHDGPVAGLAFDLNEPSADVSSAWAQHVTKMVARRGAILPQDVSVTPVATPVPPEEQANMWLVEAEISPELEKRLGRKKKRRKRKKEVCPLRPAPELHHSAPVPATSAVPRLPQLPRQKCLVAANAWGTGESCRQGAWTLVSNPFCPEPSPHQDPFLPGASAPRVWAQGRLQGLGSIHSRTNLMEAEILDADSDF

[2] = target: T1, Protein smoothened (Homo sapiens, UniProt Q99835); assay: Displacement of BODIPY-Cyclopamine from human HA-tagged Smo receptor expressed in human U2OS cells at 3 to 1000 nM by DAPI staining based fluorescence microscopic method; assay type: cell-based
T1 sequence (Q99835 whole entry): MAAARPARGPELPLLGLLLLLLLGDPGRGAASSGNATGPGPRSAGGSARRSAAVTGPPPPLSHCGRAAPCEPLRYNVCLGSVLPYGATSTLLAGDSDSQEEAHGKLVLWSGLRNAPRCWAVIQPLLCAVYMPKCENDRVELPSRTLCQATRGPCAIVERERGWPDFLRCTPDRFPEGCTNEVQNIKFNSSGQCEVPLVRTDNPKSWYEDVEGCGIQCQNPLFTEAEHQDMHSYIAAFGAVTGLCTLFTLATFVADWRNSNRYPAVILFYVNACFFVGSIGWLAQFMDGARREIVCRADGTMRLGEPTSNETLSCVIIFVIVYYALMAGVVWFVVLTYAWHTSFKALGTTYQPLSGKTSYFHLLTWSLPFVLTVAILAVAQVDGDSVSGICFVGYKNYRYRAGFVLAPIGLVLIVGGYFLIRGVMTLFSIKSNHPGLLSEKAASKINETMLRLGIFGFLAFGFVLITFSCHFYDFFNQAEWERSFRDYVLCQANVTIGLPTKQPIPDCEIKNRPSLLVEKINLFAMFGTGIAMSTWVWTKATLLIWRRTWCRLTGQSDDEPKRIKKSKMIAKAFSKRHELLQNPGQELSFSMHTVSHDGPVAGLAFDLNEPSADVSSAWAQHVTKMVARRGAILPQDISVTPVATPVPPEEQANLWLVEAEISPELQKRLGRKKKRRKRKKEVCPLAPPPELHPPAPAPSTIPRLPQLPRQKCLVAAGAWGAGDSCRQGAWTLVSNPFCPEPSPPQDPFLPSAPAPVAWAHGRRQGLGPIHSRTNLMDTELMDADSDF
Summary of the method: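 Puromycin-selected U2OS clone expressing HA-tagged human Smo, seeded 10,000 cells/well in 10% serum DMEM and cultured 48 h at 37 °C. Cells fixed in 4% PFA for 20 min, DAPI (5 µg/mL) for 10 min, PBS washes, then 2 h at room temperature with 100 nM BODIPY-cyclopamine plus serially diluted compound. PBST washes, automated high-content fluorescence imaging, data normalized to GDC-0449. Sigmoidal fit for IC50. Ki by Cheng-Prusoff using probe Kd 255 ± 57 nM.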

[3] = target: T1, Protein smoothened; assay: Antagonist activity at Smo receptor (unknown origin); assay type: functional

| SMILES | pIC50 [1] | other results |
| --- | --- | --- |
| Cc1oc(-c2cccc(Cl)c2)nc1CN1CCC(C(=O)NC2CCCc3ccccc32)CC1 (stereo not given) | 6.02 | – |
| CC(C)c1ccc(NC(=O)c2cc(S(=O)(=O)N3CCN(c4ccccc4F)CC3)ccc2F)cc1 | < 5.00 | – |
| Cc1ccc(NCc2cccn2-c2nnc(N3CCC(C(=O)NC4CCCCC4C)CC3)s2)cn1 (stereo not given) | 6.62 | – |
| CN(C(=O)Cn1c(=O)n(CCCC(=O)NCc2ccccc2)c(=O)c2sccc21)c1ccccc1 | < 5.00 | – |
| Cc1ccc(NCc2cccn2-c2nnc(N3CCC(C(=O)N4CCC(O)C4)CC3)s2)cc1 (stereo not given) | 5.12 | – |
| Cc1c(C(=O)NC2CCCCC2)sc2ncn(CC(=O)Nc3cccc(C(F)(F)F)c3)c(=O)c12 | < 5.00 | – |
| Cc1cccc(CNC(=O)Cc2cccc(N(Cc3ccccc3)C(=O)c3ccc(C#N)cc3)c2)c1 | < 5.00 | – |
| Cc1ccc(NCc2cccn2-c2nnc(N3CCC(C(=O)NC4CCCC4)CC3)s2)cc1 | 6.28 | – |
| COc1cccc2c1OC1(C)CC2NC(=O)N1c1cccc(C(=O)N2CCN(c3ccccc3F)CC2)c1 (stereo not given) | < 5.00 | – |
| CC1CCN(C(C)CNC(=O)c2ccc3c(c2)NC(=O)C(CS(=O)(=O)Cc2ccc(F)cc2Cl)N3)CC1 (stereo not given) | < 5.00 | – |
| Cc1ccc(NCc2cccn2-c2nnc(N3CCC(C(=O)NCC(C)(C)O)CC3)s2)cc1 | 5.37 | – |
| Cc1ccc(NCc2cccn2-c2nnc(N3CCC(C(=O)NCC4CC4)CC3)s2)cc1 | 5.77 | – |
| O=C(Nc1ccc(N2CCN(Cc3ccccc3O)CC2)nc1)c1ccccc1C(F)(F)F | 5.62 | – |
| Cc1ccc(NCc2cccn2-c2nnc(N3CCC(C(=O)NC4CCCCC4C)CC3)s2)cc1 (stereo not given) | 7.33 | inhibition [2]: Active |
| CCC(Sc1nnc2c(=O)n(-c3ccc(C)c(C)c3)ccn12)C(=O)Nc1ccccc1C (stereo not given) | < 5.00 | – |
| Cc1ccc(NCc2cccn2-c2nnc(N3CCC(C(=O)NC4CCCCC4C)CC3)s2)nc1 (stereo not given) | 7.24 | – |
| COc1ccc2[nH]cc(CCNC(=O)c3ccccc3NC(=O)c3nsc4ccccc34)c2c1 | < 5.00 | – |

| SMILES | pIC50 [1] | other results |
| --- | --- | --- |
| O=C1CC(NC2CCN(c3ccc(C(F)(F)F)cn3)CC2)C(=O)N1c1ccc(F)cc1 (stereo not given) | < 5.00 | – |
| CCn1cc(C(=O)O)c(=O)c2cc(F)c(N3CCN(C(=S)NC(=O)Cc4ccc(Cl)cc4)CC3)cc21 | < 5.00 | – |
| COc1ccc(-n2nc(C(=O)NCC(=O)Nc3nc4ccccc4s3)c3ccccc3c2=O)cc1 | < 5.00 | – |
| Cc1ccc(NCc2cccn2-c2nnc(N3CCC(C(=O)NC(C)C)CC3)s2)cc1 | 5.92 | – |
| COc1cc(C(=O)NC(=N)Nc2cccc(NC(=O)c3ccc(-c4ccccc4)cc3)c2)cc(OC)c1OC | – | pIC50 [3]: 8.00 |
| O=C(CSc1nnc(CNC(=O)c2cccs2)n1-c1ccccc1)Nc1nc2ccccc2s1 | < 5.00 | – |
| COc1ccc(Cl)cc1NC(=O)c1ccc(-n2nc(OCc3cccc(F)c3)ccc2=O)cc1 | < 5.00 | – |
| COc1cc(F)ccc1S(=O)(=O)NCCNc1nc(-c2ccc(F)cc2)nc2ccccc12 | < 5.00 | – |
| CCNC(=O)C1CCN(c2nnc(-n3cccc3CNc3ccc(C)cc3)s2)CC1 | 5.28 | – |
| CC1Cc2ccccc2N1C(=O)c1ccc(=O)n(CCC(=O)N2CCN(c3ccccc3)CC2)n1 (stereo not given) | 5.52 | – |
| Cc1ccc(NCc2cccn2-c2nnc(N3CCC(C(=O)NCC(C)C)CC3)s2)cc1 | 5.96 | – |
| Cc1ccc(NCc2cccn2-c2nnc(N3CCC(C(=O)N4CCCC4)CC3)s2)cc1 | 5.37 | – |
| O=C(Nc1cccc(N2CCCN(Cc3ccc(F)c(F)c3)C2=O)c1)OCc1ccccc1 | 5.92 | – |
| Cc1ccc(NCc2cccn2-c2nnc(N3CCC(C(=O)NC4CCCCC4)CC3)s2)cc1 | 6.18 | – |
| Cc1ccc(NC(=O)CSc2nc3ccc(NC(=O)c4ccccc4Cl)cc3s2)cc1Cl | < 5.00 | – |
| Cc1ccc(-c2cc3c(N4CCC(C(=O)NC(C)c5ccccc5)CC4)nccn3n2)cc1C (stereo not given) | 5.34 | – |
| Cc1ccc(NCc2cccn2-c2nnc(N3CCC(C(=O)NC4CC4)CC3)s2)cc1 | 5.38 | – |
